Each block holds one molecule with its values, some of them ahead of it.
Key:
MAPs-rich tubulin = experiment: Light scattering assay of MAPs-rich tubulin polymerization; assay type: biochemical, goat; details: 50 µM compound, 1 mg/ml MAPs-rich tubulin, 37°C, 400 nm
[1] = Pharmacokinetics after intravenous administration; assay type: in vivo, CD-1 mice
How it was run: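 Male CD-1 mice, fasted 3 h, received a single IV dose of test compound at 5 mg/kg in water. Blood was sampled sparsely from the retro-orbital plexus at 5 min–24 h into K2EDTA. Plasma was protein-precipitated with acetonitrile and 7-hydroxynoscapine internal standard, then quantified by positive-mode MRM LC-MS/MS (calibration 1 ng/mL–1 µg/mL). Non-compartmental analysis: linear-trapezoid AUC, CL and Vss from IV data, C0 back-extrapolated.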

[2] = Pharmacokinetics after oral administration; assay type: in vivo, CD-1 mice; details: for Fold increase in F compared to Nos: oral 50 mg/kg
How it was run: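 Male CD-1 mice (3 per group), fasted 3 h, were dosed once by oral gavage at 50 mg/kg in water. Plasma was collected by sparse retro-orbital sampling at 5 min–24 h. Samples were acetonitrile-precipitated with internal standard and assayed by LC-MS/MS (1 ng/mL–1 µg/mL). Non-compartmental analysis: linear-trapezoid AUClast, Cmax taken as observed. F is dose-normalized oral AUClast over IV (5 mg/kg) AUClast.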

MIA PaCa-2 cells = experiment: MTT cell proliferation assay, MIA PaCa-2; assay type: cell-based
How it was run: (§1)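 Cell lines were grown in medium with 10% FBS and 1% penicillin/streptomycin: PC-3 in RPMI; HeLa, MIA PaCa-2 and T24 in DMEM. Cells were seeded at 5×10^3 per well, attached overnight, then given test compound (0–500 µM, from PBS solution, diluted in medium) for 48 h. MTT was added for 4 h and formazan dissolved in DMSO. A570 was read. IC50 is the concentration giving 50% inhibition of proliferation.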

HeLa cells = experiment: MTT cell proliferation assay, HeLa; assay type: cell-based; details: 48 h
How it was run: as §1

T24 bladder cancer cells = experiment: MTT cell proliferation assay, T24; assay type: cell-based
How it was run: as §1

pure tubulin [3] = experiment: Light scattering assay of pure tubulin polymerization; assay type: biochemical, goat; details: 10 µM tubulin, 1M monosodium glutamate
MAPs rich tubulin = experiment: GTPase activity assay; assay type: biochemical, goat; details: different concentrations of compound, 10 min
PC-3 cells [4] = experiment: MTT cell proliferation assay, PC-3; assay type: cell-based, human
How it was run: as §1

pure tubulin [5] = experiment: GTPase activity assay; assay type: biochemical, goat; details: 50 µM compound, compared to control
PC-3 cells [6] = experiment: Immunofluorescence confocal microscopy of spindle morphology; assay type: cell-based, human; details: 12h and 24h
How it was run: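 PC-3 cells were grown on glass coverslips and exposed to test compound for 12 h or 24 h. Cells were fixed in −20 °C methanol for 10 min, then blocked in 2% BSA/PBS at 37 °C for 1 h. They were stained with anti-α- and anti-γ-tubulin (1:1000, 45 min, 37 °C) and Alexa Fluor 488/555 secondaries (1:1000, 45 min, 37 °C). DNA was stained with DAPI. Slides were mounted in antifade and imaged by confocal microscopy.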

[7] = male, CD-1, mouse, plasma, iv, 5 mg/kg
[8] = male, CD-1, mouse, plasma, po, 50 mg/kg
[9] = oral gavage 50 mg/kg, CD-1 mice, plasma

SMILES: COc1ccc2c(c1OC)C(=O)O[C@@H]2[C@H]1c2c(cc3c(c2OC)OCO3)CCN1C [Compound 1, Noscapine, reference compound]
Percent decrease in light scattering of MAP-tubulin (MAPs-rich tubulin): 11 ± 4%
AUC(0-t) [1, 7]: 479 ng·h/mL
C0 [1, 7]: 1210 ng/mL
Vd [1, 7]: 4.55 L/kg
clearance [1, 7]: 174 mL/min/kg
half-life [1, 7]: 23.4 min
AUC(0-t) [2, 8]: 603 ng·h/mL
Tmax [2, 8]: 4.8 min
bioavailability [2, 8]: 13%
Cmax ([2]; oral gavage 50 mg/kg, CD-1 mice, plasma, listed as Nos, 50 mg/kg): 1156 ± 19 ng/mL
IC50 (MIA PaCa-2 cells; Homo sapiens, MIA PaCa-2, 48 h): 105 µM
IC50 (HeLa cells; Homo sapiens): 436 µM
IC50 (T24 bladder cancer cells; 48 h): 83 µM
% Decrease in light scattering of pure tubulin (pure tubulin [3]; 10 µM compound): 5±1.5%
% Decrease in light scattering of pure tubulin (pure tubulin [3]; 25 µM compound): 9±2.6%
% Decrease in light scattering of pure tubulin (pure tubulin [3]; 50 µM compound): 13±2.9%
change in GTPase activity of MAPs-rich tubulin (MAPs rich tubulin): remained almost unchanged
IC50 (PC-3 cells [4]; Homo sapiens, PC-3, 48 h): 100 µM

SMILES: COc1ccc2c(c1OC)C(=O)O[C@@H]2[C@H]1c2c(c(NCCC[N+](C)(C)C)c3c(c2OC)OCO3)CCN1C.[Br-] [Compound 4a, 3-(((R)-5-((S)-4,5-dimethoxy-3-oxo-1,3-dihydroisobenzofuran-1-yl)-4-methoxy-6-methyl-5,6,7,8-tetrahydro-[1,3]dioxolo[4,5-g]isoquinolin-9-yl)amino)-N,N,N-trimethylpropan-1-aminium bromide]
Percent decrease in light scattering of MAP-tubulin (MAPs-rich tubulin): 29 ± 5%

SMILES: COc1ccc2c(c1OC)C(=O)O[C@@H]2[C@H]1c2c(c(NCCCCS(=O)(=O)O)c3c(c2OC)OCO3)CCN1C [Compound 4b, 4-(((R)-5-((S)-4,5-dimethoxy-3-oxo-1,3-dihydroisobenzofuran-1-yl)-4-methoxy-6-methyl-5,6,7,8-tetrahydro-[1,3]dioxolo[4,5-g]isoquinolin-9-yl)amino)butane-1-sulfonic acid]
Percent decrease in light scattering of MAP-tubulin (MAPs-rich tubulin): 30 ± 9%
IC50 (PC-3 cells [4]; Homo sapiens, PC-3, 48 h): 490 µM

SMILES: COc1ccc2c(c1OC)C(=O)O[C@@H]2[C@H]1c2c(c(NCCCS(=O)(=O)O)c3c(c2OC)OCO3)CCN1C [Compound 4c, 3-(((R)-5-((S)-4,5-dimethoxy-3-oxo-1,3-dihydroisobenzofuran-1-yl)-4-methoxy-6-methyl-5,6,7,8-tetrahydro-[1,3]dioxolo[4,5-g]isoquinolin-9-yl)amino)propane-1-sulfonic acid]
Percent decrease in light scattering of MAP-tubulin (MAPs-rich tubulin): 27 ± 10%

SMILES: COc1ccc2c(c1OCCC[N+](C)(C)C)C(=O)O[C@@H]2[C@H]1c2c(cc3c(c2OC)OCO3)CCN1C.[Br-] [Compound 6a, 3-(((S)-5-methoxy-1-((R)-4-methoxy-6-methyl-5,6,7,8-tetrahydro-[1,3]dioxolo[4,5-g]isoquinolin-5-yl)-3-oxo-1,3-dihydroisobenzofuran-4-yl)oxy)-N,N,N-trimethylpropan-1-aminium bromide]
Percent decrease in light scattering of MAP-tubulin (MAPs-rich tubulin): 19 ± 6%

SMILES: COc1ccc2c(c1OCCC[N+](C)(C)C)C(=O)O[C@@H]2[C@H]1c2c(c(Br)c3c(c2OC)OCO3)CCN1C.[Br-] [Compound 8a, 3-(((S)-1-((R)-9-bromo-4-methoxy-6-methyl-5,6,7,8-tetrahydro-[1,3]dioxolo[4,5-g]isoquin-olin-5-yl)-5-methoxy-3-oxo-1,3-dihydroisobenzofuran-4-yl)oxy)-N,N,N-trimethylpropan-1-aminium bromide]
Percent decrease in light scattering of MAP-tubulin (MAPs-rich tubulin): 30 ± 12%

SMILES: COc1cc([C@@H]2c3cc4c(cc3[C@H](O)[C@H]3COC(=O)[C@H]23)OCO4)cc(OC)c1OC [podophyllotoxin]
change in GTPase activity of MAPs-rich tubulin (MAPs rich tubulin): decreased

More lines, main results first:

IC50 (HeLa cells; Homo sapiens): 436 µM
IC50 (T24 bladder cancer cells; 48 h): 191 µM
SMILES: COc1ccc2c(c1OC)C(=O)O[C@@H]2[C@H]1c2c(c(Br)c3c(c2OC)OCO3)CCN1C [Compound 2, (S)-3-((R)-9-bromo-4-methoxy-6-methyl-5,6,7,8-tetrahydro-[1,3]dioxolo[4,5-g]isoquinolin-5-yl)-6,7-dimethoxyisobenzofuran-1(3H)-one, reference compound]

change in GTPase activity of pure tubulin (pure tubulin [5]): did not change significantly
AUC(0-t) [1, 7]: 198 ng·h/mL
C0 [1, 7]: 502 ng/mL
Vd [1, 7]: 9.53 L/kg
clearance [1, 7]: 369 mL/min/kg
half-life [1, 7]: 37.8 min
AUC(0-t) [2, 8]: 611 ng·h/mL
Tmax [2, 8]: 4.8 min
bioavailability [2, 8]: 27%
Cmax ([2]; oral gavage 50 mg/kg, CD-1 mice, plasma, 50 mg/kg): 2970 ± 60 ng/mL
IC50 (MIA PaCa-2 cells; Homo sapiens, MIA PaCa-2, 48 h): 30 µM
IC50 (HeLa cells; Homo sapiens): 66 µM
IC50 (T24 bladder cancer cells; 48 h): 3.3 µM
change in GTPase activity of MAPs-rich tubulin (MAPs rich tubulin): increased significantly
IC50 (PC-3 cells [4]; Homo sapiens, PC-3, 48 h): 19 µM
SMILES: COc1ccc2c(c1OCCCCS(=O)(=O)O)C(=O)O[C@@H]2[C@H]1c2c(cc3c(c2OC)OCO3)CCN1C [Compound 6b, 4-(((S)-5-methoxy-1-((R)-4-methoxy-6-methyl-5,6,7,8-tetrahydro-[1,3]dioxolo[4,5-g]isoquinolin-5-yl)-3-oxo-1,3-dihydroisobenzofuran-4-yl)oxy)butane-1-sulfonic acid]
Percent decrease in light scattering of MAP-tubulin (MAPs-rich tubulin): 74 ± 13%
% Decrease in light scattering of pure tubulin (pure tubulin [3]; 10 µM compound): 14±6%
% Decrease in light scattering of pure tubulin (pure tubulin [3]; 25 µM compound): 25±7.6%
% Decrease in light scattering of pure tubulin (pure tubulin [3]; 50 µM compound): 35±7.2%
spindle / mitotic phenotype (PC-3 cells [6]): induced a multipolar phenotype

IC50 (PC-3 cells [4]; Homo sapiens, PC-3, 48 h): 275 µM
SMILES: COc1ccc2c(c1OCCCS(=O)(=O)O)C(=O)O[C@@H]2[C@H]1c2c(cc3c(c2OC)OCO3)CCN1C [Compound 6c, 3-(((S)-5-methoxy-1-((R)-4-methoxy-6-methyl-5,6,7,8-tetrahydro-[1,3]dioxolo[4,5-g]isoquinolin-5-yl)-3-oxo-1,3-dihydroisobenzofuran-4-yl)oxy)propane-1-sulfonic acid]
Percent decrease in light scattering of MAP-tubulin (MAPs-rich tubulin): 32 ± 14%

CL ([1]; IV 5 mg/kg, CD-1 mice): 512 mL/min/kg
VSS ([1]; IV 5 mg/kg, CD-1 mice): 23.81 L/kg
half-life ([1]; IV 5 mg/kg, CD-1 mice): 22.8 min
AUClast ([1]; IV 5 mg/kg, CD-1 mice, plasma): 145.41 ng·h/mL
C0 ([1]; back extrapolated concentration, IV 5 mg/kg, CD-1 mice, plasma): 259.39 ng/mL
Bioavailability F ([2]; dose normalized AUClast, oral 50 mg/kg vs IV 5 mg/kg, CD-1 mice): 11
Fold increase in F compared to Nos ([2]; CD-1 mice, 50 mg/kg): 0.9 fold
Tmax ([2]; oral gavage 50 mg/kg, CD-1 mice): 4.8 min
AUClast [2, 9]: 164 ng·h/mL
Cmax [2, 9]: 14 ± 7 ng/mL
IC50 (MIA PaCa-2 cells; MIA Paca-2, 48 h, MTT): 40 µM
IC50 (HeLa cells; MTT): 53 µM
IC50 (T24 bladder cancer cells; T24, 48 h, MTT): 32 µM
IC50 (PC-3 cells [4]; PC-3 cells, 48 h, MTT): 29 µM
SMILES: COc1ccc2c(c1OCCCCS(=O)(=O)O)C(=O)O[C@@H]2[C@H]1c2c(c(Br)c3c(c2OC)OCO3)CCN1C [Compound 8b, 4-(((S)-1-((R)-9-bromo-4-methoxy-6-methyl-5,6,7,8-tetrahydro-[1,3]dioxolo[4,5-g]isoquin-olin-5-yl)-5-methoxy-3-oxo-1,3-dihydroisobenzofuran-4-yl)oxy)butane-1-sulfonic acid]
Percent decrease in light scattering of MAP-tubulin (MAPs-rich tubulin): 68 ± 18%
spindle / mitotic phenotype (PC-3 cells [6]): induced a multipolar phenotype

AUC(0-t) [1, 7]: 133 ng·h/mL
C0 [1, 7]: 307 ng/mL
Vd [1, 7]: 18.4 L/kg
clearance [1, 7]: 584 mL/min/kg
half-life [1, 7]: 42 min
AUC(0-t) [2, 8]: 240 ng·h/mL
Tmax [2, 8]: 4.8 min
bioavailability [2, 8]: 21%
Fold increase in F compared to Nos ([2]; CD-1 mice, 50 mg/kg): 1.7 fold
IC50 (MIA PaCa-2 cells; Homo sapiens, MIA PaCa-2, 48 h): 18 µM
IC50 (HeLa cells; Homo sapiens): 53 µM
IC50 (T24 bladder cancer cells; 48 h): 4 µM
IC50 (PC-3 cells [4]; Homo sapiens, PC-3, 48 h): 55 µM
SMILES: COc1ccc2c(c1OCCCS(=O)(=O)O)C(=O)O[C@@H]2[C@H]1c2c(c(Br)c3c(c2OC)OCO3)CCN1C [Compound 8c, 3-(((S)-1-((R)-9-bromo-4-methoxy-6-methyl-5,6,7,8-tetrahydro-[1,3]dioxolo[4,5-g]isoquinolin-5-yl)-5-methoxy-3-oxo-1,3-dihydroisobenzofuran-4-yl)oxy)propane-1-sulfonic acid]
Percent decrease in light scattering of MAP-tubulin (MAPs-rich tubulin): 61 ± 21%
spindle / mitotic phenotype (PC-3 cells [6]): induced a multipolar phenotype

— paper PMC4363136 (Biochemical pharmacology, 2014)
